The source of these data is ChEMBL document CHEMBL2380202, “Identification of substituted 2-thio-6-oxo-1,6-dihydropyrimidines as inhibitors of human lactate dehydrogenase” (Bioorg Med Chem Lett, 2013).

Values after ≈ are worked out from the molar mass of the structure shown. Active and inactive are the calls of the source. The calls are words filed in the database; no cut-off is given here. Bounds are passed on as bounds.

In data set [1] the target is L-lactate dehydrogenase B chain (Homo sapiens, UniProt P07195). As to the kind of experiment: Inhibition of human recombinant carboxy-terminal his-tagged LDHB (1 to 333) expressed in insect cells using pyruvate as substrate after 10 mins by UV endpoint analysis.
L-lactate dehydrogenase B chain, sequence (P07195 whole entry): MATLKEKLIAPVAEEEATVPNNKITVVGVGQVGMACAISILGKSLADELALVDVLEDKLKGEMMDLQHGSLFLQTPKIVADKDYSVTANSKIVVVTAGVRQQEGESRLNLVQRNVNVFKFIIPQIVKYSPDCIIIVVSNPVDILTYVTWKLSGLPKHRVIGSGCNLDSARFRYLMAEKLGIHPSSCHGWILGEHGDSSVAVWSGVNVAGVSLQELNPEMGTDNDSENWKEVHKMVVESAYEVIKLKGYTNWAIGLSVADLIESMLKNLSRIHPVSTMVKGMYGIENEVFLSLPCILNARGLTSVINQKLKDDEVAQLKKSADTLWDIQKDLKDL
For data set [2], the target named is T1, L-lactate dehydrogenase A chain (Homo sapiens, UniProt P00338). Nature of the data set: Inhibition of human recombinant carboxy-terminal his-tagged LDHA (1 to 331) expressed in Escherichia coli using pyruvate as substrate after 10 mins by UV endpoint analysis.
For data set [3], the target named is T1, L-lactate dehydrogenase A chain. Nature of the data set: Binding affinity to human recombinant carboxy-terminal avi-tagged LDHA (1 to 331) expressed in Escherichia coli by surface plasmon resonance analysis presence of NADH. In short, it runs like this:
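SPR with NADH present; twofold dilution series of analyte injections; K_D obtained by fitting kinetics or the equilibrium dose response; arithmetic mean of 2 separate runs.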
A general note: Surface plasmon resonance follows binding to a sensor surface in real time, without labels.

Data set [4] in a line: Aqueous solubility of the compound in PBS buffer at pH 7.2 at 100 uM after 24 hrs. Type of data set: physicochemical. In outline:
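Aqueous solubility estimated from a high-throughput assay; single determination (n = 1).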

Data set [5] is described as follows: Clearance in human liver microsomes at 1 uM up to 60 mins. The class given is ADME, Microsome. In outline:
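Human liver microsome stability, single determination (n = 1); in vitro result extrapolated to in vivo clearance, classed stable below 6.2 and labile above 15.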
For orientation: Liver microsomes are vesicles of endoplasmic reticulum, rich in cytochrome P450 enzymes.

Data set [6] has as its target L-lactate dehydrogenase (Homo sapiens) (UniProt V9HWB9). As to the kind of experiment: Inhibition of LDH in human HCC1954 cells assessed as lactate accumulation up to 50 uM after 6 hrs. Type of data set: cell-based.
The target in data set [7] is T1, L-lactate dehydrogenase A chain. Nature of the data set: Inhibition of human recombinant carboxy-terminal his-tagged LDHA (1 to 331) expressed in Escherichia coli using pyruvate as substrate after 10 mins by MS endpoint analysis. In outline:
(§1)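 Biochemical enzyme inhibition; reported as the arithmetic mean of 2 separate runs (n = 2).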

For data set [8] the target is unchanged. As to the kind of experiment: Binding affinity to human recombinant carboxy-terminal avi-tagged LDHA (1 to 331) expressed in Escherichia coli by surface plasmon resonance analysis absence of NADH. In outline: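 SPR run without NADH; analyte injected as a twofold dilution series; K_D estimated relative to a control; mean of 2 separate runs.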
The target in data set [9] is T2, Malate dehydrogenase, cytoplasmic (Homo sapiens, UniProt P40925).
T2 sequence (P40925 whole entry): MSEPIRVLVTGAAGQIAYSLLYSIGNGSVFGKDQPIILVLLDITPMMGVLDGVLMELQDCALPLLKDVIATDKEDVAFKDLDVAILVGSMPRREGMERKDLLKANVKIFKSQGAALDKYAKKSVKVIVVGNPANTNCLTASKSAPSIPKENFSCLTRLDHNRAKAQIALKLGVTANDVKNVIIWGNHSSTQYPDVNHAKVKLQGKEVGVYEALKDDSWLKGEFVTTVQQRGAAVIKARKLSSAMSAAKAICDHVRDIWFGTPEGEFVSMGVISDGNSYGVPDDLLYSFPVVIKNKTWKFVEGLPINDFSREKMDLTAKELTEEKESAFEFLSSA
As to the kind of experiment: Inhibition of human recombinant carboxy-terminal his-tagged MDH-1 (3 to 334) expressed in Escherichia coli using oxaloacetic acid as substrate after 10 mins by UV endpoint analysis. In short, it runs like this:
as §1

Data set [10] has as its target T3, Malate dehydrogenase, mitochondrial (Homo sapiens, UniProt P40926).
T3 sequence (P40926 whole entry): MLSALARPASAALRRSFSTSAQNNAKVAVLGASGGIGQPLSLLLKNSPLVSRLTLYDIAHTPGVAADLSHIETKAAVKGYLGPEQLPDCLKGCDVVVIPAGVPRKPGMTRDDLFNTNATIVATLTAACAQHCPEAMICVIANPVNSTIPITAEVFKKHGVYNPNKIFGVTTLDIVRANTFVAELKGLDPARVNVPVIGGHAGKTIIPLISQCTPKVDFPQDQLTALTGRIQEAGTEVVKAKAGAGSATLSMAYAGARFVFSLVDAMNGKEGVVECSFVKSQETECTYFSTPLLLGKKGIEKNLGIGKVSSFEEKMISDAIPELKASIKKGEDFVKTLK
Nature of the data set: Inhibition of human recombinant carboxy-terminal his-tagged MDH-2 (20 to 338) expressed in Escherichia coli using oxaloacetic acid as substrate after 10 mins by UV endpoint analysis. In outline: as §1

The term IC50 denotes the concentration that gives 50% inhibition. As a reminder, the Kd is the equilibrium constant for the complex coming apart. Take `Cc1ccc(NC(=O)CSc2nc(-c3ccc(Cl)cc3)c(C#N)c(=O)[nH]2)cc1C`: the 50% inhibitory concentration (IC50) in data set [1] is over 100 µM; in data set [2], 38.6 µM. For the same molecule, the dissociation constant Kd in data set [3] stood at 552 µM.
On the same counts, the results for `Cc1c(Cl)cccc1NC(=O)CSc1nc(-c2ccc(Cl)cc2)c(C#N)c(=O)[nH]1` are over 100 µM, 50.2 µM and 462 µM.
The corresponding values for `COc1ccc(NC(=O)CSc2nc(-c3ccc(Cl)cc3)c(C#N)c(=O)[nH]2)cc1Cl` are over 100 µM, 26.5 µM and 640 µM.
With `N#Cc1c(-c2ccc(Cl)cc2)nc(SCC(=O)Nc2ccc(Cl)cc2)[nH]c1=O`, the half-inhibitory concentration (IC50) in [1] is over 100 µM; in data set [2] it was 55.7 µM. Moreover, in [3], the Kd came to 570 µM.
For orientation: solubility means the concentration that dissolves in the medium under given conditions. Molecule `CC(Sc1nc(-c2ccc(Cl)c(F)c2)c(C#N)c(=O)[nH]1)C(=O)Nc1ccc(S(N)(=O)=O)cc1` (racemic) registered a solubility at 24 h, 100 µM in data set [4] of 64 µM (≈ 32.5 µg/mL). Besides, in data set [5], the CLhep predicted at 1 µM was 3.4 mL/min/kg. Further, the results for the IC50 in data set [1] and in data set [2] were 2.3 µM and 0.71 µM, respectively. For the same molecule, the inhibition entry in data set [6] is “inactive”. In addition, the Kd in data set [3] was 2.9 µM.
With `CC(Sc1nc(-c2ccc(Cl)cc2)c(C#N)c(=O)[nH]1)C(=O)Nc1ccc(S(N)(=O)=O)cc1` (racemic), the concentration in solution in [4] (solubility at 24 h, 100 µM) came to 58 µM (≈ 28.4 µg/mL). In addition, in [5], the CLhep predicted at 1 µM was 2.6 mL/min/kg. In addition, the IC50 in data set [1] came out at 3 µM; in data set [2] it was 0.48 µM. The inhibition result in data set [6] is “inactive”. The Kd in data set [3] was 2.2 µM.
Turning to `CCC(Sc1nc(-c2ccc(Cl)cc2)c(C#N)c(=O)[nH]1)C(=O)Nc1ccc(S(N)(=O)=O)cc1` (racemic), the solubility at 24 h, 100 µM in data set [4] is 136 µM (≈ 68.5 µg/mL). For the same molecule, in [5], the CLhep predicted at 1 µM is 2.8 mL/min/kg. For the same molecule, the IC50 in [1] came to 2.4 µM; in data set [2], 0.65 µM. In addition, the equilibrium dissociation constant (Kd) in data set [3] stood at 3 µM.
With `CNS(=O)(=O)c1ccc(NC(=O)CSc2nc(-c3ccc(Cl)cc3)c(C#N)c(=O)[nH]2)cc1`, the IC50 in [1] and in data set [2] was over 100 µM in each case. The dissociation constant (Kd) in data set [3] came out at 532 µM.
Turning to `CC(C)c1ccc(NC(=O)CSc2nc(-c3ccc(Cl)cc3)c(C#N)c(=O)[nH]2)cc1`, the half-inhibitory concentration (IC50) in [2] is 22.6 µM. In addition, in data set [3], the Kd was 552 µM.
As for `NC(=O)C(=O)O` [OXAMATE], the IC50 in data set [1] was 33.8 µM.
As for `N#Cc1c(-c2ccccc2)nc(SCC(=O)Nc2ccc(S(N)(=O)=O)cc2)[nH]c1=O`, in [2], the IC50 is 12.1 µM. Besides, the dissociation constant (Kd) in [3] was 15.4 µM.
Regarding `CCc1ccccc1NC(=O)CSc1nc(-c2ccc(Cl)cc2)c(C#N)c(=O)[nH]1`, the IC50 in data set [2] is over 100 µM. Moreover, the Kd in [3] came to 1210 µM.
For the molecule `Cc1cccc(NC(=O)CSc2nc(-c3ccc(Cl)cc3)c(C#N)c(=O)[nH]2)c1C`, the IC50 in [2] is over 100 µM. Further, the dissociation constant Kd in data set [3] is 1060 µM.
In the case of `CCC(Sc1nc(-c2cccc(OC)c2)c(C#N)c(=O)[nH]1)C(=O)Nc1ccc(S(N)(=O)=O)cc1` (racemic), the CLhep predicted at 1 µM in [5] was 6.9 mL/min/kg. The half-maximal inhibitory concentration (IC50) in data set [1] worked out at 7.7 µM; in data set [2], 7.4 µM. Moreover, the Kd in [3] was 8.9 µM.
As for `N#Cc1c(-c2ccc(Cl)cc2)nc(SCC(=O)Nc2ccc(S(N)(=O)=O)cc2)[nH]c1=O`, the CLhep predicted at 1 µM in [5] is 5.3 mL/min/kg. Moreover, the IC50 was 1900 nM in [7], 8.8 µM in [2], over 10 µM in data set [9] and over 10 µM in data set [10]. In addition, the equilibrium dissociation constant (Kd) is 384 µM in data set [8] and 6.1 µM in [3].
Take `COc1cccc(-c2nc(SCC(=O)Nc3ccc(S(N)(=O)=O)cc3)[nH]c(=O)c2C#N)c1`: in data set [2], the IC50 amounted to 42.4 µM. In addition, the dissociation constant Kd in data set [3] came to 38.4 µM.
`Cc1ccc(NC(=O)CSc2nc(-c3ccc(Cl)cc3)c(C#N)c(=O)[nH]2)cc1Cl`: the half-inhibitory concentration (IC50) in data set [2] was 27.6 µM. Besides, in data set [3], the dissociation constant Kd was 466 µM.
Take `COc1ccc(CNC(=O)c2cc(=O)c3c(O)cc(OCCc4ccc(NC(=O)C(=O)O)c(OC)c4)cc3o2)cc1`: the half-maximal inhibitory concentration (IC50) was determined as 6.78 µM in data set [9] and 8.48 µM in data set [10].
Regarding `N#Cc1c(-c2ccc(Cl)cc2)nc(SCC(=O)Nc2ccc(F)c(Cl)c2)[nH]c1=O`, the values for the 50% inhibitory concentration (IC50) in [1] and in data set [2] were over 100 µM and 46.8 µM, respectively. Moreover, the Kd in data set [3] was determined as 314 µM.
With `CC(Sc1nc(-c2ccc(Cl)c(Cl)c2)c(C#N)c(=O)[nH]1)C(=O)Nc1ccc(S(N)(=O)=O)cc1` (racemic), the concentration in solution in data set [4] (solubility at 24 h, 100 µM) came to 30 µM (≈ 15.7 µg/mL). Also, the CLhep predicted at 1 µM in [5] is 2.6 mL/min/kg. Moreover, the 50% inhibitory concentration (IC50) in [1] was determined as 3.7 µM; in [2], 0.75 µM. The inhibition result in data set [6] was “inactive”. Further, the dissociation constant (Kd) in data set [3] was 5.1 µM.
For the molecule `Cc1ccccc1NC(=O)CSc1nc(-c2ccc(Cl)cc2)c(C#N)c(=O)[nH]1`, in data set [2], the IC50 is over 100 µM. Moreover, the Kd in data set [3] worked out at 1010 µM.
`N#Cc1c(-c2ccc(Cl)cc2)nc(SCC(=O)Nc2cccc(Cl)c2)[nH]c1=O`: the 50% inhibitory concentration (IC50) is over 100 µM in data set [1] and 55.8 µM in [2]. The dissociation constant Kd in [3] amounted to 386 µM.
For the molecule `COc1ccccc1NC(=O)CSc1nc(-c2ccc(Cl)cc2)c(C#N)c(=O)[nH]1`, in [2], the IC50 is over 100 µM. Besides, in data set [3], the Kd amounted to 1110 µM.
Turning to `CC(Sc1ncc(C#N)c(=O)[nH]1)C(=O)Nc1ccc(S(N)(=O)=O)cc1` (racemic), the IC50 in data set [2] is 12.5 µM.
The same measure, in the same setting: to `CC(Sc1nc(-c2ccccc2)cc(=O)[nH]1)C(=O)Nc1ccc(S(N)(=O)=O)cc1` (racemic) belongs over 100 µM.
